Laboratory results from ChEMBL document CHEMBL1667766, “Synthesis of elastin based peptides conjugated to benzisoxazole as a new class of potent antimicrobials--A novel approach to enhance biocompatibility” (2011).
Where a SMILES comes first, the peptide text is derived from it. The star is where a group is joined. X1 = Fc1ccc2c(C3CCN(*)CC3)noc2c1

Key:
Type in all cases: functional
Fusarium oxysporum [1] = assay: Antifungal activity against Fusarium oxysporum after 24 hrs by agar well diffusion method
Procedure, shortened: (§1)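 Fungi subcultured in 25 mL nutrient broth for one day to give inoculum, then spread on solidified Sabouraud agar. Wells punched with a 6 mm cork borer and filled with 0.1 mL test solution in DMSO, prepared from a 1 mg/mL stock. Bavistin as reference, DMSO as negative control. Read-out is inhibition zone diameter (mm).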

Escherichia coli [2] = assay: Antimicrobial activity against Escherichia coli after 72 hrs by microdilution method
Klebsiella pneumoniae [3] = assay: Antimicrobial activity against Klebsiella pneumoniae after 24 hrs by agar well diffusion method
Procedure, shortened: (§2)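 Bacteria grown in nutrient broth at 37 °C for 24 h, subcultured in 25 mL broth at room temperature, then spread on nutrient agar. Wells (6 mm cork borer) filled with 0.1 mL test solution in DMSO, prepared from a 1 mg/mL stock. Amoxicillin as reference, DMSO as negative control. Plates kept 24 h at 37 °C; inhibition zone measured in mm.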

Aspergillus niger [4] = assay: Antifungal activity against Aspergillus niger after 24 hrs by agar well diffusion method; procedure, shortened: as §1
Escherichia coli [5] = assay: Antimicrobial activity against Escherichia coli after 24 hrs by agar well diffusion method; procedure, shortened: as §2
Aspergillus flavus [6] = assay: Antifungal activity against Aspergillus flavus after 72 hrs by microdilution method
Fusarium oxysporum [7] = assay: Antifungal activity against Fusarium oxysporum after 72 hrs by microdilution method
Aspergillus niger [8] = assay: Antifungal activity against Aspergillus niger after 72 hrs by microdilution method
Staphylococcus [9] = assay: Antimicrobial activity against coagulase positive Staphylococcus after 24 hrs by agar well diffusion method; procedure, shortened: as §2
Xanthomonas oryzae [10] = assay: Antimicrobial activity against Xanthomonas oryzae after 24 hrs by agar well diffusion method
Xanthomonas oryzae [11] = assay: Antimicrobial activity against Xanthomonas oryzae after 72 hrs by microdilution method
Klebsiella pneumoniae [12] = assay: Antimicrobial activity against Klebsiella pneumoniae after 72 hrs by microdilution method
Aspergillus flavus [13] = assay: Antifungal activity against Aspergillus flavus after 24 hrs by agar well diffusion method; procedure, shortened: as §1
Staphylococcus [14] = assay: Antimicrobial activity against coagulase positive Staphylococcus after 72 hrs by microdilution method

Compound | inhibition zone (IZ) (Fusarium oxysporum [1]) | MIC (Escherichia coli [2]) | inhibition zone (IZ) (Klebsiella pneumoniae [3]) | inhibition zone (IZ) (Aspergillus niger [4]) | inhibition zone (IZ) (Escherichia coli [5]) | MIC (Aspergillus flavus [6]) | MIC (Fusarium oxysporum [7]) | MIC (Aspergillus niger [8]) | inhibition zone (IZ) (Staphylococcus [9]) | inhibition zone (IZ) (Xanthomonas oryzae [10]) | MIC (Xanthomonas oryzae [11]) | MIC (Klebsiella pneumoniae [12]) | inhibition zone (IZ) (Aspergillus flavus [13]) | MIC (Staphylococcus [14])
NCC(=O)N[C@@H](Cc1ccccc1)C(=O)NCC(=O)N[C@@H](Cc1ccccc1)C(=O)N1CCC[C@H]1C(=O)N1CCC(c2noc3cc(F)ccc23)CC1.O=C(O)C(F)(F)F (H-GFGFP-X1) | 23 mm | 8 mg/L | 18 mm | 29 mm | 25 mm | 8 mg/L | 8 mg/L | 6 mg/L | 18 mm | 20 mm | 9 mg/L | 6 mg/L | 21 mm | 8 mg/L
C[C@H](NC(=O)CNC(=O)CN)C(=O)N1CCC[C@H]1C(=O)N1CCC(c2noc3cc(F)ccc23)CC1.O=C(O)C(F)(F)F (H-GGAP-X1) | 16 mm | 17 mg/L | 12 mm | 19 mm | 18 mm | 18 mg/L | 19 mg/L | 15 mg/L | 11 mm | 13 mm | 13 mg/L | 14 mg/L | 13 mm | 16 mg/L
NCC(=O)NCC(=O)N[C@@H](Cc1ccccc1)C(=O)N1CCC[C@H]1C(=O)N1CCC(c2noc3cc(F)ccc23)CC1.O=C(O)C(F)(F)F (H-GGFP-X1) | 20 mm | 14 mg/L | 15 mm | 25 mm | 22 mm | 15 mg/L | 16 mg/L | 11 mg/L | 14 mm | 16 mm | 11 mg/L | 11 mg/L | 16 mm | 13 mg/L
CC(C)[C@H](NC(=O)CN)C(=O)NCC(=O)N[C@H](C(=O)N1CCC[C@H]1C(=O)N1CCC(c2noc3cc(F)ccc23)CC1)C(C)C.O=C(O)C(F)(F)F (H-GVGVP-X1) | 21 mm | 11 mg/L | 17 mm | 27 mm | 23 mm | 9 mg/L | 10 mg/L | 8 mg/L | 15 mm | 17 mm | 10 mg/L | 8 mg/L | 17 mm | 10 mg/L
